Test results: ChEMBL document CHEMBL4373642, “Fluoroquinolone-derived fluorescent probes for studies of bacterial penetration and efflux” (Medchemcomm, 2019); call rule not given here
Converted amounts (≈) assume the structure as drawn.

Legend:
[1] = tested on: Staphylococcus aureus; test: Antibacterial activity against Staphylococcus aureus ATCC 25923 assessed as reduction in bacterial growth incubated for 18 to 24 hrs by broth microdilution method; format: functional
Procedure, shortened: (§1)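 Bacteria grown overnight in cation-adjusted Mueller Hinton broth (CAMHB) at 37 °C, diluted 50-fold and grown 1.5–3 h to mid-log, then inoculated at 5×10^5 CFU mL^-1. Two-fold serial dilutions gave final 0.0039–64 μg mL^-1, plated in duplicate. Incubated 37 °C for 18–24 h. MIC was the lowest concentration with no visible growth (n ≥ 3).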

[2] = tested on: Bacillus subtilis; test: Antibacterial activity against Bacillus subtilis ATCC 6051 assessed as reduction in bacterial growth incubated for 18 to 24 hrs by broth microdilution method; format: functional; procedure, shortened: as §1
[3] = tested on: Enterococcus faecium; test: Antibacterial activity against Enterococcus faecium ATCC 35667 assessed as reduction in bacterial growth incubated for 18 to 24 hrs by broth microdilution method; format: functional; procedure, shortened: as §1
[4] = tested on: Klebsiella pneumoniae; test: Antibacterial activity against Klebsiella pneumoniae ATCC 13883 assessed as reduction in bacterial growth incubated for 18 to 24 hrs by broth microdilution method; format: functional; procedure, shortened: as §1
[5] = tested on: Acinetobacter baumannii; test: Antibacterial activity against Acinetobacter baumannii ATCC 19606 assessed as reduction in bacterial growth incubated for 18 to 24 hrs by broth microdilution method; format: functional; details: ATCC 19606 = CIP 70.34 = JCM 6841; procedure, shortened: as §1
[6] = tested on: Pseudomonas aeruginosa; test: Antibacterial activity against Pseudomonas aeruginosa ATCC 27853 assessed as reduction in bacterial growth incubated for 18 to 24 hrs by broth microdilution method; format: functional
Procedure, shortened: (§2)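 Bacteria grown overnight in cation-adjusted Mueller Hinton broth (CAMHB) at 37 °C, diluted 50-fold and grown 1.5–3 h to mid-log, then inoculated at 5×10^5 CFU mL^-1. Two-fold serial dilutions gave final 0.0039–64 μg mL^-1, plated in duplicate. Incubated 37 °C for 18–24 h.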

[7] = tested on: Pseudomonas aeruginosa; test: Antibacterial activity against Pseudomonas aeruginosa PAO750 PAO397 harbouring delta efflux pump mutant assessed as reduction in bacterial growth incubated for 18 to 24 hrs by broth microdilution method; format: functional
Procedure, shortened: (§3)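 Broth microdilution in cation-adjusted Mueller Hinton broth. Overnight 37 °C cultures were diluted 50-fold and grown 1.5–3 h to mid-log, then seeded at 5×10^5 CFU mL^-1. Compounds were two-fold serially diluted, final range 0.0039–64 μg mL^-1, in duplicate. Plates were incubated at 37 °C for 18–24 h.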

[8] = tested on: Escherichia coli; test: Antibacterial activity against Escherichia coli ATCC 25922 assessed as reduction in bacterial growth incubated for 18 to 24 hrs by broth microdilution method; format: functional; procedure, shortened: as §2
[9] = tested on: Escherichia coli; test: Antibacterial activity against Escherichia coli MB4902 harbouring lpxC mutant assessed as reduction in bacterial growth incubated for 18 to 24 hrs by broth microdilution method; format: functional; procedure, shortened: as §3
[10] = tested on: Escherichia coli; test: Antibacterial activity against Escherichia coli MB5747 harbouring tolC mutant assessed as reduction in bacterial growth incubated for 18 to 24 hrs by broth microdilution method; format: functional; procedure, shortened: as §3
[11] = tested on: Escherichia coli; test: Antibacterial activity against Escherichia coli MB5746 harbouring lpxC and tolC double mutant assessed as reduction in bacterial growth incubated for 18 to 24 hrs by broth microdilution method; format: functional; procedure, shortened: as §3
[12] = Drug uptake in Escherichia coli AG102 incubated for 30 to 45 mins by Hoechst 33342 and Syto9 staining based confocal microscopy; format: ADME
Procedure, shortened: (§4)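 Colonies from LB agar were grown overnight in CAMHB at 37 °C, diluted ~40-fold and grown to OD600 0.4–0.6. Cells were pelleted, washed in HBSS and incubated with probe (50–100 μM) in HBSS at 37 °C for 30–45 min. […] were stained with Hoechst 33342 (5 μg mL^-1) or Syto-9 (10 μM) for 20 min, and membranes with FM4-64FX (5 μg mL^-1) for 5 min on ice. Samples were mounted and imaged by confocal microscopy.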

[13] = Drug uptake in Staphylococcus aureus incubated for 30 to 45 mins by Hoechst 33342 and Syto9 staining based confocal microscopy; format: ADME; procedure, shortened: as §4
[14] = Drug uptake in Escherichia coli AG102 incubated for 30 to 45 mins in presence of CCCP by Hoechst 33342 and Syto9 staining based confocal microscopy; format: ADME; procedure, shortened: as §4

Structure (SMILES)	MIC [1] [µg/mL]	MIC [2] [µg/mL]	MIC [3] [µg/mL]	MIC [4] [µg/mL]	MIC [5] [µg/mL]	MIC [6] [µg/mL]	MIC [7] [µg/mL]	MIC [8] [µg/mL]	MIC [9] [µg/mL]	MIC [10] [µg/mL]	MIC [11] [µg/mL]	Drug uptake [12]	Drug uptake [13]	Drug uptake [14]
CN(C)c1ccc2c(CC(=O)NCc3cn(CCCN4CCN(c5cc6c(cc5F)c(=O)c(C(=O)O)cn6C5CC5)CC4)nn3)cc(=O)oc2c1	16 (≈ 22.9 µM)	4 (≈ 5.72 µM)	32 to 64 (≈ 45.8 to 91.6 µM)	4 to 32 (≈ 5.72 to 45.8 µM)	32 (≈ 45.8 µM)	32 to 64 (≈ 45.8 to 91.6 µM)	2 to 8 (≈ 2.86 to 11.4 µM)	2 (≈ 2.86 µM)	2 (≈ 2.86 µM)	0.5 to 1 (≈ 0.716 to 1.43 µM)	0.5 to 1 (≈ 0.716 to 1.43 µM)	Active	Active	
O=C(O)c1cn(C2CC2)c2cc(N3CCNCC3)c(F)cc2c1=O [CIPROFLOXACIN]	0.125 to 0.5 (≈ 0.377 to 1.51 µM)	0.06 to 0.313 (≈ 0.181 to 0.945 µM)	1 to 8 (≈ 3.02 to 24.1 µM)	0.015 to 0.06 (≈ 0.0453 to 0.181 µM)	0.5 to 1 (≈ 1.51 to 3.02 µM)									
O=C(O)c1cn(C2CC2)c2cc(N3CCN(CCCn4cc(CNc5ccc([N+](=O)[O-])c6nonc56)nn4)CC3)c(F)cc2c1=O	32 to 64 (≈ 50.6 to 101 µM)	8 (≈ 12.6 µM)	32 (≈ 50.6 µM)	8 to 16 (≈ 12.6 to 25.3 µM)	32 to 64 (≈ 50.6 to 101 µM)	32 to 64 (≈ 50.6 to 101 µM)	4 (≈ 6.32 µM)	8 (≈ 12.6 µM)	1 to 4 (≈ 1.58 to 6.32 µM)	0.125 to 0.25 (≈ 0.198 to 0.395 µM)	0.06 to 0.125 (≈ 0.0948 to 0.198 µM)	Not Active	Active	Active
[N-]=[N+]=NCCCN1CCN(c2cc3c(cc2F)c(=O)c(C(=O)O)cn3C2CC2)CC1	0.25 (≈ 0.603 µM)	0.06 to 0.25 (≈ 0.145 to 0.603 µM)	16 to 64 (≈ 38.6 to 154 µM)	0.125 to 0.25 (≈ 0.302 to 0.603 µM)	0.25 to 0.5 (≈ 0.603 to 1.21 µM)	8 to 64 (≈ 19.3 to 154 µM)	32 to 64 (≈ 77.2 to 154 µM)	0.06 to 0.25 (≈ 0.145 to 0.603 µM)	0.25 to 1 (≈ 0.603 to 2.41 µM)	0.25 to 1 (≈ 0.603 to 2.41 µM)	0.25 to 1 (≈ 0.603 to 2.41 µM)			
